Reference: ChEMBL document CHEMBL1146569, “The pterocellins, novel bioactive alkaloids from the marine bryozoan Pterocella vesiculosa” (J Nat Prod, 2003)

Legend:
[1] = Cytotoxicity against african green monkey BSC1 cells at 40 ug/disk; type: cell-based; details: chlorocebus aethiops, bsc-1
Summary of the method: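 BSC-1 cells (ATCC CCL 26), a line derived from African green monkey kidney, are the host cells of the combined antiviral/cytotoxicity assay. Cytotoxicity is scored on these cells within that assay.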

Escherichia coli = experiment: Antimicrobial activity against Escherichia coli assessed per disk; type: functional
Pseudomonas aeruginosa = experiment: Antimicrobial activity against Pseudomonas aeruginosa assessed per disk; type: functional
[2] = test system: Trichophyton mentagrophytes; experiment: Antimicrobial activity against Trichophyton mentagrophytes assessed per disk; type: functional
CCRF-CEM = experiment: Growth inhibition of human CCRF-CEM cells; type: functional
HL-60(TB) = experiment: Growth inhibition of human HL-60(TB) cells; type: functional
[3] = Growth inhibition of human […] cells; type: functional
SR = experiment: Growth inhibition of human SR cells; type: functional
A549 = experiment: Growth inhibition of human A549 cells; type: functional
EKVX = experiment: Growth inhibition of human EKVX cells; type: functional
HOP-62 = experiment: Growth inhibition of human HOP62 cells; type: functional
HOP-92 = experiment: Growth inhibition of human HOP92 cells; type: functional
NCI-H322M = experiment: Growth inhibition of human NCI-H322M cells; type: functional
NCI-H460 = experiment: Growth inhibition of human NCI-H460 cells; type: functional
NCI-H522 = experiment: Growth inhibition of human NCI-H522 cells; type: functional
COLO 205 = experiment: Growth inhibition of human COLO205 cells; type: functional
HCC 2998 = experiment: Growth inhibition of human HCC2998 cells; type: functional
HCT-116 = experiment: Growth inhibition of human HCT116 cells; type: functional
HT-29 = experiment: Growth inhibition of human HT-29 cells; type: functional
KM12 = experiment: Growth inhibition of human KM12 cells; type: functional
SF-268 = experiment: Growth inhibition of human SF268 cells; type: functional
SF-539 = experiment: Growth inhibition of human SF539 cells; type: functional
SNB-19 = experiment: Growth inhibition of human SNB19 cells; type: functional
SNB-75 = experiment: Growth inhibition of human SNB75 cells; type: functional
LOX IMVI = experiment: Growth inhibition of human LOXIMVI cells; type: functional
Malme-3M = experiment: Growth inhibition of human MALME-3M cells; type: functional
SK-MEL-2 = experiment: Growth inhibition of human SK-MEL-2 cells; type: functional
SK-MEL-28 = experiment: Growth inhibition of human SK-MEL-28 cells; type: functional
SK-MEL-5 = experiment: Growth inhibition of human SK-MEL-5 cells; type: functional
UACC-257 = experiment: Growth inhibition of human UACC257 cells; type: functional
UACC-62 = experiment: Growth inhibition of human UACC62 cells; type: functional
OVCAR-3 = experiment: Growth inhibition of human OVCAR-3 cells; type: functional
OVCAR-4 = experiment: Growth inhibition of human OVCAR4 cells; type: functional
OVCAR-5 = experiment: Growth inhibition of human OVCAR5 cells; type: functional
OVCAR-8 = experiment: Growth inhibition of human OVCAR8 cells; type: functional
SK-OV-3 = experiment: Growth inhibition of human SKOV3 cells; type: functional
A498 = experiment: Growth inhibition of human A498 cells; type: functional
ACHN = experiment: Growth inhibition of human ACHN cells; type: functional
CAKI-1 = experiment: Growth inhibition of human Caki1 cells; type: functional
PC-3 = experiment: Growth inhibition of human PC3 cells; type: functional
NCI/ADR-RES = experiment: Growth inhibition of human NCI/ADR-RES cells; type: functional
[4] = Growth inhibition of human Hs 578T cells; type: functional
MDA-N = experiment: Growth inhibition of human MDA-N cells; type: functional
T47D = experiment: Growth inhibition of human T47D cells; type: functional
Amorphotheca resinae = experiment: Antimicrobial activity against Cladosporium resinae assessed per disk; type: functional
[5] = read-out: LC50 (the source's name)

For `COc1cn2c(cc1=O)C(=O)c1ccnc(CC(C)C)c1-2` [PTEROCELLIN A], the Activity [1] was “Toxic”, the MIC (Escherichia coli) was over 60 µg and the MIC (Pseudomonas aeruginosa) was over 60 µg. For the same molecule, the MIC [2] was 3.9 µg, the GI50 (CCRF-CEM) was 0.05 µM and the TGI (CCRF-CEM) was 0.8 µM. It also gave a CC50 (CCRF-CEM; [5]) of over 100 µM, a GI50 (HL-60(TB)) of 3 µM and a TGI (HL-60(TB)) of over 100 µM. For the same molecule, the CC50 (HL-60(TB); [5]) was over 100 µM, the GI50 [3] was 1.7 µM and the TGI [3] was 4.2 µM. For the same molecule, the CC50 [3, 5] was over 100 µM, the GI50 (SR) was 2 µM and the TGI (SR) was over 100 µM. The CC50 (SR; [5]) was over 100 µM, the GI50 (A549) was 1.3 µM and the LC50 (50% cell kill concentration) (A549) was over 100 µM. For the same molecule, the TGI (A549) was 5.1 µM, the GI50 (EKVX) was 2.1 µM and the TGI (EKVX) was 5.8 µM. The CC50 (EKVX; [5]) was 23.6 µM, the GI50 (HOP-62) was 1.7 µM and the TGI (HOP-62) was 3.1 µM. For the same molecule, the CC50 (HOP-62; [5]) was 5.6 µM, the GI50 (HOP-92) was 2.2 µM and the TGI (HOP-92) was 4.9 µM. The CC50 (HOP-92; [5]) was 14.1 µM, the GI50 (NCI-H322M) was 1.6 µM and the LC50 (concentration killing 50% of cells) (NCI-H322M) was 5.6 µM. For the same molecule, the TGI (NCI-H322M) was 3 µM, the GI50 (NCI-H460) was 0.8 µM and the LC50 (concentration causing 50% cell kill) (NCI-H460) was 7.1 µM. The TGI (NCI-H460) was 2.6 µM, the GI50 (NCI-H522) was 1.7 µM and the TGI (NCI-H522) was 3.3 µM. It also gave a CC50 (NCI-H522; [5]) of 6.5 µM, a GI50 (COLO 205) of 1.6 µM and a TGI (COLO 205) of 3.7 µM. It also gave a CC50 (COLO 205; [5]) of 8.4 µM, a GI50 (HCC 2998) of 1.6 µM and an LC50 (concentration killing 50% of cells) (HCC 2998) of 6 µM. For the same molecule, the TGI (HCC 2998) was 3.1 µM, the GI50 (HCT-116) was 1.1 µM and the LC50 (HCT-116) was 11.2 µM. The TGI (HCT-116) was 2.5 µM, the GI50 (HT-29) was 1.3 µM and the LC50 (HT-29) was over 100 µM. For the same molecule, the TGI (HT-29) was 7.2 µM, the GI50 (KM12) was 1.6 µM and the TGI (KM12) was 3.4 µM. It also gave a CC50 (KM12; [5]) of 7.3 µM, a GI50 (SF-268) of 2.1 µM and an LC50 (concentration killing 50% of cells) (SF-268) of 26.7 µM. The TGI (SF-268) was 6.7 µM, the GI50 (SF-539) was 1.8 µM and the TGI (SF-539) was 3.6 µM. For the same molecule, the CC50 (SF-539; [5]) was 7.1 µM, the GI50 (SNB-19) was 2.9 µM and the TGI (SNB-19) was 11.4 µM. For the same molecule, the CC50 (SNB-19; [5]) was 60 µM, the GI50 (SNB-75) was 1.4 µM and the TGI (SNB-75) was 3.9 µM. For the same molecule, the CC50 (SNB-75; [5]) was 56.8 µM, the GI50 (LOX IMVI) was 1.3 µM and the LC50 (LOX IMVI) was over 100 µM. For the same molecule, the TGI (LOX IMVI) was 7.4 µM, the GI50 (Malme-3M) was 0.1 µM and the TGI (Malme-3M) was 0.3 µM. The CC50 (Malme-3M; [5]) was 0.8 µM, the GI50 (SK-MEL-2) was 1.9 µM and the TGI (SK-MEL-2) was 3.4 µM. For the same molecule, the CC50 (SK-MEL-2; [5]) was 6.3 µM, the GI50 (SK-MEL-28) was 1.9 µM and the TGI (SK-MEL-28) was 4.2 µM. For the same molecule, the CC50 (SK-MEL-28; [5]) was 9.3 µM, the GI50 (SK-MEL-5) was 0.2 µM and the TGI (SK-MEL-5) was 0.3 µM. It also gave a CC50 (SK-MEL-5; [5]) of 0.6 µM, a GI50 (UACC-257) of 1.1 µM and a TGI (UACC-257) of 3 µM. The CC50 (UACC-257; [5]) was 7.9 µM, the GI50 (UACC-62) was 1.4 µM and the LC50 (50% cell kill) (UACC-62) was 6 µM. It also gave a TGI (UACC-62) of 2.9 µM, a GI50 (OVCAR-3) of 1.5 µM and a TGI (OVCAR-3) of 4.6 µM. The CC50 (OVCAR-3; [5]) was 19.3 µM, the GI50 (OVCAR-4) was 1.7 µM and the LC50 (OVCAR-4) was 7.6 µM. For the same molecule, the TGI (OVCAR-4) was 3.6 µM, the GI50 (OVCAR-5) was 2 µM and the TGI (OVCAR-5) was 3.4 µM. For the same molecule, the CC50 (OVCAR-5; [5]) was 5.6 µM, the GI50 (OVCAR-8) was 2.2 µM and the TGI (OVCAR-8) was 17.6 µM. For the same molecule, the CC50 (OVCAR-8; [5]) was over 100 µM, the GI50 (SK-OV-3) was 6.1 µM and the TGI (SK-OV-3) was 21.9 µM. It also gave a CC50 (SK-OV-3; [5]) of 59.2 µM, a GI50 (A498) of 0.9 µM and a TGI (A498) of 2.2 µM. For the same molecule, the CC50 (A498; [5]) was 5.1 µM, the GI50 (ACHN) was 2.3 µM and the TGI (ACHN) was 9.1 µM. It also gave a CC50 (ACHN; [5]) of over 100 µM, a GI50 (CAKI-1) of 2.1 µM and a TGI (CAKI-1) of 4.6 µM. For the same molecule, the CC50 (CAKI-1; [5]) was 11.1 µM, the GI50 (PC-3) was 2.9 µM and the LC50 (concentration killing 50% of cells) (PC-3) was 45.1 µM. For the same molecule, the TGI (PC-3) was 8.4 µM, the GI50 (NCI/ADR-RES) was 2.1 µM and the TGI (NCI/ADR-RES) was 4.9 µM. The CC50 (NCI/ADR-RES; [5]) was over 100 µM, the GI50 [4] was 6.3 µM and the TGI [4] was over 100 µM. For the same molecule, the CC50 [4, 5] was over 100 µM, the GI50 (MDA-N) was 0.2 µM and the TGI (MDA-N) was 0.4 µM. It also gave a CC50 (MDA-N; [5]) of 0.6 µM, a GI50 (T47D) of 1.8 µM and a TGI (T47D) of 6.5 µM. For the same molecule, the CC50 (T47D; [5]) was over 100 µM and the MIC (Amorphotheca resinae) was over 60 µg.
